The subject of one assay is Nucleic Acid. Description: cleavage of Escherichia coli DNA by agarose gel electrophoresis. The assay is classed as nucleic-acid assay. The method in brief: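 Genomic DNA from E. coli grown 24 h at 37 °C in nutrient broth, isolated by SDS lysis, phenol and chloroform:isoamyl alcohol extraction, ethanol precipitation. Samples (1 mg/ml stock in DMF) added to DNA, incubated 2 h at 37 °C, mixed 1:1 with bromophenol blue, run on agarose gel in TAE beside DNA marker, 50 V for 30 min.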

The test system of assay [1] is Radical scavenging activity. Description: Antioxidant activity assessed as DPPH radical scavenging activity. It is filed as functional. The method in brief:
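DPPH method: 10, 50 and 100 µg sample or BHA brought to 100 µl with MeOH, plus 5 mL 0.1 mM methanolic DPPH, shaken, left 20 min at 27 °C; absorbance at 517 nm versus control lacking sample. % scavenging = [(control OD − sample OD)/control OD] × 100.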
A general note: DPPH is a stable violet radical that fades when it is reduced.

The nature of assay [2]: Antioxidant activity assessed as ferric reduction. It is filed as functional. The method in brief:
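Reducing power: sample with 200 mmol/L sodium phosphate buffer (pH 6.6) and 2.5 mL 1% potassium ferricyanide, held 50 °C for 20 min, then 2.5 mL 10% (w/v) trichloroacetic acid added.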

Assay [3] can be described thus: Antioxidant activity assessed as equivalence of ascorbic acid. It is filed as functional. The method in brief: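 Phosphomolybdenum total antioxidant capacity: 10, 50 and 500 µg sample mixed with 1.9 mL reagent (0.6 M sulfuric acid, 28 mM sodium phosphate, 4 mM ammonium molybdate), heated 95 °C for 90 min, cooled; absorbance at 695 nm against blank. Expressed as ascorbic acid equivalents from an ascorbic acid standard graph.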

The source made the active and inactive calls. No cut-off for these calls is given here.

The results in this text go back to ChEMBL document CHEMBL1240445, “Synthesis, antioxidant and DNA cleavage activities of novel indole derivatives” (Eur J Med Chem, 2010).

`O=C1NC(=O)C(=C(/C=C/c2c(-c3ccccc3)[nH]c3ccc(Cl)cc23)c2ccc(Cl)cc2)C(=O)N1`: the outcome (with Nucleic Acid; in assay [1]) was Active.

Turning to `Cc1ccc2[nH]c(-c3ccccc3)c(/C=C/C(=C3C(=O)NC(=O)NC3=O)c3ccccc3)c2c1`, the outcome with Nucleic Acid was Active.

On to `Cc1ccc2[nH]c(-c3ccccc3)c(/C=C/C(=C3C(=O)NC(=O)NC3=O)c3ccc(Cl)cc3)c2c1`, for which the outcome in the assay on Nucleic Acid was Active.

In the case of `Cc1ccc(C(/C=C/c2c(-c3ccccc3)[nH]c3ccc(C)cc23)=C2C(=O)NC(=O)NC2=O)cc1`, the outcome in the assay with Nucleic Acid was Active.

Consider `O=C1NC(=O)C(=C(/C=C/c2c[nH]c3ccccc23)c2ccc(Cl)cc2)C(=O)N1`, for which the result (with Nucleic Acid; in assay [2]; in assay [3]) was Active.

Take `Cc1ccc(C(/C=C/c2c(-c3ccccc3)[nH]c3ccc(Cl)cc23)=C2C(=O)NC(=O)NC2=O)cc1`: the result (in the assay with Nucleic Acid; in assay [1]) was Active.

Take `O=C1NC(=O)C(=C(/C=C/c2c[nH]c3ccccc23)c2ccccc2)C(=O)N1`: the result (with Nucleic Acid; in assay [2]; in assay [3]) was Active.

Consider `O=C1NC(=O)C(=C(/C=C/c2c(-c3ccccc3)[nH]c3ccc(Cl)cc23)c2ccccc2)C(=O)N1`, for which the outcome (with Nucleic Acid; in assay [1]) was Active.

`Cc1ccc(C(/C=C/c2c[nH]c3ccccc23)=C2C(=O)NC(=O)NC2=O)cc1`: the result (in the assay with Nucleic Acid; in assay [2]; in assay [3]) was Active.
